Sampled rows, rich in hits. Any-hit rate of the full collection: about 1.9%.
Rin1 Abl inh: inhibitors of Rin1-Abl protein binding, primary screen, biochemical, TR-FRET; inhibition, % at 7.35 µM; Tyrosine-protein kinase ABL1 (Homo sapiens) + Ras and Rab interactor 1 (Homo sapiens), …; 360,000 tested, 0.4% active; in the data active = inhibition above about 5%, passing the limit was not always enough
Xi reactivation: activators of inactive X chromosome reactivation, primary screen, imaging, XiGFP fibroblasts, GFP high-content imaging, set 2. XiGFP mouse fibroblasts, % GFP-positive cells imaging, 3 d; cells co-treated with 5-aza-dC sensitizer; scaled so ellipticine positive control = 100%. activation, % at 7.58 µM. 360,000 tested, 0.055% active. AID 743238, 2013;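 active = mean normalized replicate activation at least 10% and every replicate at or above 10%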;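 note: 0% = median of on-plate neutral control wells and 100% = ellipticine 6 µM median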
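Schedule: 3 d treatment, 15 min room-temperature fixation; system: 68-5-11 XiGFP fibroblast line; buffer or medium: DMEM plus 5-aza-dC sensitizer; control set: ellipticine 6 µM positive control; compound: one concentration, pinned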
Rpn11 inh: Rpn11 (PSMD14) deubiquitinase inhibitors, primary screen, biochemical, fluorescence polarization, uHTS; 26S proteasome non-ATPase regulatory subunit 14 (Homo sapiens), O00487; human 26S proteasome, Ub4-pepOG fluorescence polarization; 20S core pre-blocked with epoxomicin; inhibition, % at 20 µM; 360,000 tested, 0.59% active; AID 588493, 2011;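 active = inhibition at 20 µM, scaled to each plate's controls, above about 33%, limit read from the data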
NadD inh: inhibitors of S. aureus NadD, primary screen, biochemical, colorimetric, uHTS; Nicotinate-nucleotide adenylyltransferase NadD (Staphylococcus aureus N315); purified NadD enzyme, colorimetric absorbance read-out; inhibition, % at 20 µM; 360,000 tested, 0.78% active; AID 602399, 2012; in the data active = inhibition above about 26%
ABHD5 PLIN5 PPI: ABHD5-PLIN5 interaction inhibitors, primary screen, cell lysate, split luciferase complementation, luminescence; Split G. princeps luciferase complementation, 4 h; Perilipin-5 (Homo sapiens) + 1-acylglycerol-3-phosphate O-acyltransferase ABHD5 (Homo …; 360,000 tested, 0.78% active; inhibition, % at 4 µM;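 active = inhibition above the mean inhibition across every tested compound plus 3 SD, cut at about 22% in these data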;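 note: 0% = DMSO only wells and the 100% control is not disclosed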
Target sequence (Q00G26 whole entry, looked up): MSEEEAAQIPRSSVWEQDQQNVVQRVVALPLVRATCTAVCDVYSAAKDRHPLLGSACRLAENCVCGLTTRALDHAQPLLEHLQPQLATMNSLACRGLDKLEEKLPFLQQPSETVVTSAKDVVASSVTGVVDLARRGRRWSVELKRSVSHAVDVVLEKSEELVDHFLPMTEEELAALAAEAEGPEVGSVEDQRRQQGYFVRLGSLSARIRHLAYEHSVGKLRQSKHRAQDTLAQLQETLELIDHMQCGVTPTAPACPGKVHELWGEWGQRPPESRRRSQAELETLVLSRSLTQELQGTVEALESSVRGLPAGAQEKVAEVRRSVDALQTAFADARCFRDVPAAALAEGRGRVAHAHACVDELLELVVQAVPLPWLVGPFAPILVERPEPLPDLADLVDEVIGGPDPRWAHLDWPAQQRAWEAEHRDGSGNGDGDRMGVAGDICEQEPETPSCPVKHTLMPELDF
Target sequence (Q8WTS1 whole entry, looked up): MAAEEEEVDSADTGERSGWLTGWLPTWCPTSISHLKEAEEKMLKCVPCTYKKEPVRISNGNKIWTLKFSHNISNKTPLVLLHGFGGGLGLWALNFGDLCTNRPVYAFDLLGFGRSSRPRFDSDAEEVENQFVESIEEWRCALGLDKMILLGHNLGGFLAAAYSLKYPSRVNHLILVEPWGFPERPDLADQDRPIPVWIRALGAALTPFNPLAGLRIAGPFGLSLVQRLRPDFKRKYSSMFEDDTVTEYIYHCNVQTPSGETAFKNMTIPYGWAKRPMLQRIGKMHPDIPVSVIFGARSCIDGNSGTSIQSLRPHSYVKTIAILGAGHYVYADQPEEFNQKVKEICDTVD
NadD conf: inhibitors of S. aureus NadD, confirmation, biochemical, colorimetric, single concentration | inhibition, % at 20 µM | shares compounds with NadD inh | 2,000 tested, 13% active | AID 624309, 2012 | purified S. aureus NadD, colorimetric enzyme assay; in the data active = inhibition mostly above about 42%, no sharp cut-off; inactive = mostly below about 42%
Numbers without * were called inactive; · = no result given.

SMILES | Rin1 Abl inh | Xi reactivation | Rpn11 inh | NadD inh | ABHD5 PLIN5 PPI | NadD conf
COCC(=O)Nc1ccc2c(c1)C(=O)N(C)C[C@@H](OC)[C@@H](C)CN(Cc1ccccc1)[C@@H](C)CO2 | · | 0 | · | · | · | ·
CCCn1c(C(C)Nc2nc(-c3ccc(OC)cc3)cs2)nc2ccccc21 (stereo unspecified) | 4 | 0 | 1 | 2 | -2 | ·
O=C1Cc2ccccc2C(=O)N1Nc1ccccc1 | -1 | 0 | 0 | 2 | -10 | ·
O=C(NC(=S)Nc1nc(-c2cccc([N+](=O)[O-])c2)cs1)c1cc(Cl)ccc1Cl | 3 | 0 | 2 | 30* | 12 | 8
Cc1cc([N+](=O)[O-])cc2c1NC(c1ccccn1)C1CC=CC21 (stereo unspecified) | -4 | 0 | -7 | 29 | -2 | ·
O=C(NC(=S)N1CCN(c2nc(-c3ccccc3)cs2)CC1)c1cncc(Br)c1 | 6 | 0 | 9 | 35* | -4 | 23
CO[C@H]1CN(C)C(=O)c2ccc(NS(=O)(=O)c3ccc(C)cc3)cc2OC[C@H](C)NC[C@@H]1C | · | 0 | · | · | · | ·
CN(C)c1ccc(/C=N/NC(=O)c2nnn(-c3nonc3N)c2CN(C)c2ccccc2)cc1 | 1 | 0 | -4 | 37* | 6 | 38
COc1ccc(-n2c(SCC(=O)Nc3sc4c(c3C#N)CCCC4)nnc2-c2ccccc2OC)cc1 | 2 | · | 5 | 41* | 5 | 45
COC(=O)C1=C(O)/C(=C\c2ccc(CNC(=O)C(=O)Nc3ccc(C)cc3)o2)N=C1C | 3 | · | 1 | 32* | 12 | 8
CCCc1cc(=O)[nH]c(SCC(=O)N2N=C(c3ccc(Cl)cc3)CC2c2ccco2)n1 (stereo unspecified) | -2 | 0 | 37 | 35* | 3 | 50*
Nc1cccc2c(=O)c3ccccc3[nH]c12 | 0 | 0 | -6 | 29* | -15 | -3
CC(C)(C)OC(=O)NCc1ccc(NC(=O)c2nc[nH]c2C(=O)NCCN(CCNC(=O)c2[nH]cnc2C(=O)Nc2ccc(CNC(=O)OC(C)(C)C)cc2)CCNC(=O)c2[nH]cnc2C(=O)Nc2ccc(CNC(=O)OC(C)(C)C)cc2)cc1 | 6 | 0 | 3 | 43* | -2 | 12
COc1ccc(COc2cc(-c3cccc(OC)c3)nc3ccc(NC(=O)c4ccccc4)cc23)cc1 | 2 | 0 | -1 | 32* | -1 | 9
CCOc1cc(/C=N/NC(=O)c2ccc(-c3csc(Nc4ccc(C)cc4)n3)cc2)ccc1OCC(=O)O | -1 | 0 | -8 | 53* | 0 | 27
Cc1ccc2nc3c(cc2c1)CN(Cc1ccco1)C(=NCC1CCCO1)S3 (stereo unspecified) | -2 | · | 12 | 45* | 18 | 10
O=C(N/N=C/c1ccco1)c1cccc(N2Cc3ccccc3C2)c1 | 0 | 0 | 6 | 35* | 8 | 47
COCC(=O)N1CC2(C1)[C@@H](c1ccc(-c3ccc(F)cc3)cc1)[C@H](CO)N2C(C)=O | · | 1 | · | · | · | ·
Cc1ccc(S(=O)(=O)N(C)C[C@@H]2Oc3cc(Br)ccc3S(=O)(=O)N([C@H](C)CO)C[C@@H]2C)cc1 | · | 0 | · | · | · | ·
NC(=O)c1nsc(C(=O)N(c2ccccc2)C(C(=O)NCC2CCCO2)c2ccc(F)cc2)c1N (stereo unspecified) | 1 | 0 | 3 | 5 | -1 | ·
CCOc1cc(/C=N\Nc2ccc([N+](=O)[O-])cc2)ccc1OCC(=O)Nc1ccc(C)c(C)c1 | 0 | · | · | 44* | 4 | 3
CCC(=O)OCCNc1cc(Sc2nc3ccccc3s2)c2nonc2c1[N+](=O)[O-] | -2 | · | -6 | 6 | 21 | ·
Cc1ccc(S(=O)(=O)NCCSCc2ccco2)cc1 | 0 | 0 | 7 | -4 | 0 | ·
O=[N+]([O-])c1ccc(N/N=C/c2sc(N3CCOCC3)nc2-c2ccccc2)c(S(=O)(=O)Nc2ccc(Cl)cc2)c1 | 2 | 87* | 35 | 58* | -1 | 5
C[C@H]1CCCCO[C@H](CN(C)C(=O)c2ccncc2)[C@@H](C)CN([C@@H](C)CO)C(=O)c2cc(NS(C)(=O)=O)ccc2O1 | · | -1 | · | · | · | ·

Screening results: PubChem BioAssay, several laboratories
